Screening results from PubChem.
RAD54 inh = inhibitors of human RAD54 branch migration, primary screen, biochemical, fluorescence, single point | inhibition, % at 10.4 µM | DNA repair and recombination protein RAD54-like (Homo sapiens), Q92698 | RAD54 Holliday junction branch migration, FAM/BHQ fluorescence | AID 602329, 2012 | 0.14% of 360,000 active;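 active = mean normalized replicate activity at least 40 and at least half of replicates scoring 40 or more; inconclusive = only one of the two criteria met; inactive = mean below 40 and under half of replicates reaching 40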;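 note: inhibitors cause a drop in the FAM fluorescence signal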
XiGFP reactiv = activators of inactive X chromosome reactivation, primary screen, imaging, XiGFP fibroblasts, GFP high-content imaging, set 2; XiGFP mouse fibroblasts, % GFP-positive cells imaging, 3 d; cells co-treated with 5-aza-dC sensitizer; scaled so ellipticine positive control = 100%; activation, % at 7.58 µM; 0.055% of 360,000 active;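 active = mean normalized replicate activation at least 10% and every replicate at or above 10%; inconclusive = only one of the two criteria met; inactive = mean below 10% and not all replicates reach 10%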
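Material: SV40-immortalized XiGFP fibroblast cells, line 68-5-11 | Buffer or medium: DMEM containing 5-aza-dC | Dosing: One concentration, pinned | Times: 3 d treatment, 15 min room-temperature fixation | Controls: Ellipticine 6 µM positive control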
RAD52 inh = RAD52 DNA annealing inhibitors, primary screen, biochemical, FRET, single point, set 2; DNA repair protein RAD52 homolog (Homo sapiens), P43351; recombinant RAD52 DNA annealing, FRET fluorescence; inhibition, % at 18.7 µM; 0.46% of 360,000 active;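 active = every replicate showing at least 50% inhibition; inconclusive = mean inhibition at least 50% but not in every replicate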
PglD DTNB = C. jejuni PglD acetyltransferase inhibitors, primary screen, biochemical, DTNB colorimetric, single point; purified PglD enzyme, DTNB colorimetric CoA detection; inhibition, % at 12.5 µM; 0.098% of 360,000 active; AID 602405, 2012; in the data active = inhibition above about 16%, passing the limit was not always enough; inconclusive = no clear call, values can overlap the other calls
Ecoli rRNA inh = reduced GFP signal of wild-type E. coli, primary screen, bacterial rRNA inhibitor project, GFP/RFP fluorescence, OD600, single point | GFP signal change (wild-type ribosome), % (concentration not given with the values) | 1.6% of 350,000 active | E. coli WT GFP vs humanized-ribosome RFP mutants, 24 h; active compounds read low; DMSO median 0, no signal -100 | AID 720706, 2013;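 active = significant combined selectivity score with lowered wild-type GFP, culture density cut under 30%, mutant RFP and density less affected; inactive = any of these conditions unmet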
E-sel inducer = E-selectin induction in HUVECs, primary screen, imaging, HUVEC, immunofluorescence imaging, single point. P16581. normalized: neutral wells 0, TNF-alpha wells 100. activation, % at 7.58 µM. 0.37% of 260,000 active. AID 686992, 2013;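 active = mean E-selectin-positive cell signal at least 10% of the positive control, reached in at least 60% of replicates, without over 20% cell loss; inconclusive = no rule given, readout overlaps actives, possibly toxicity-flagged; inactive = the rest, including those meeting only one limit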
Target sequence (P16581 whole entry, looked up): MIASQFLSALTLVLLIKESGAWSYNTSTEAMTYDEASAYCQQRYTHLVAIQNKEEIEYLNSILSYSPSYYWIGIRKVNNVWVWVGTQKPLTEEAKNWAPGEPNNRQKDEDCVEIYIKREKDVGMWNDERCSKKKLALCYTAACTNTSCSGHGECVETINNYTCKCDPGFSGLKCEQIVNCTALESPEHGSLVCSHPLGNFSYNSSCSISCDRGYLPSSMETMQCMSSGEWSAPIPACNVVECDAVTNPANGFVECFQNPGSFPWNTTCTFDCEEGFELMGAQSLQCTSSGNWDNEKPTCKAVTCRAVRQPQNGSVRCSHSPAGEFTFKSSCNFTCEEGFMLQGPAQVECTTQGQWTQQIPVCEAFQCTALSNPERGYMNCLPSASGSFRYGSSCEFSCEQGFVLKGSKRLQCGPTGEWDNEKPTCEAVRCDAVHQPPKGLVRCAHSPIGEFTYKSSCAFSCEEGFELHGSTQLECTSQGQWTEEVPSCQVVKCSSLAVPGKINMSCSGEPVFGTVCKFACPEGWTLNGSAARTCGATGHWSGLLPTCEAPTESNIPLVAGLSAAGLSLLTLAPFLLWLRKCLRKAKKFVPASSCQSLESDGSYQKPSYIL
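Test system: HUVEC | Signal: Immunofluorescence imaging | Read-out: Percent E-selectin-positive cells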
Of the large screens only hits and unclear results are named; the others gave an inactive call; ! = not active in a repeat. Sampled rows, rich in hits. Any-hit rate of the full collection: about 2%.

Oc1cccc(CN2CCN(c3ncc(Cc4ccccc4)cn3)CC2)c1	none (no result: RAD54 inh, PglD DTNB)
CCC(=O)N(C)C[C@H]1Oc2ncc(-c3ccccc3F)cc2C(=O)N([C@H](C)CO)C[C@H]1C	none
C[C@@H]1CN([C@H](C)CO)C(=O)CCCn2nncc2CO[C@@H]1CN(C)Cc1ccccc1	none
C[C@@H]1CN([C@H](C)CO)C(=O)c2cc(NC(=O)Cc3cn(C)c4ccccc34)ccc2O[C@H]1CN(C)Cc1ccc(Cl)c(Cl)c1	E-sel inducer 50.6
Cc1ccc(S(=O)(=O)N(C)C[C@H]2OCCCC[C@H](C)Oc3ccc(NC(=O)C4CCCCC4)cc3C(=O)N([C@H](C)CO)C[C@@H]2C)cc1	none (no result: RAD52 inh)
COc1ccc(OC)c(-c2nnc3n2N=C(c2ccc(OC)c(OC4CCCC4)c2)CS3)c1	none
O=C(Nc1ccc(Oc2cccc(C(F)(F)F)c2)nc1)c1cccs1	Ecoli rRNA inh -44
CC1Sc2ccc(C(=O)Nc3ccccc3OC(F)F)cc2NC1=O (stereo unspecified)	Ecoli rRNA inh -20 (no result: RAD54 inh, PglD DTNB)
O=C(O)c1ccc(CSc2nnc(-c3ccco3)n2-c2ccccc2)cc1	Ecoli rRNA inh -34.4 (no result: RAD54 inh, PglD DTNB, E-sel inducer)
Cc1ccc(NC(=S)N(C)N)cc1Cl	Ecoli rRNA inh -25
C/C(=N/O)c1cccc(N2Cc3ccccc3C2)c1	none
Cc1ccc(NS(=O)(=O)c2ccc3c(c2)NC(=O)CCS3)c(C)c1	Ecoli rRNA inh -33 (no result: E-sel inducer)
CO[C@@H]1CN(C)C(=O)c2ccc(NC(=O)c3cc(C)on3)cc2OC[C@H](C)N(C(=O)C2CC2)C[C@@H]1C	none
COc1ccccc1CNC(=O)C[C@@H]1CC[C@H]2[C@@H](COC[C@H](O)CN2C(=O)Nc2ccccc2)O1	none
CO[C@H]1CN(C)C(=O)c2cc(NC(=O)c3ccc(Oc4ccccc4)cc3)ccc2OC[C@@H](C)NC[C@H]1C	none
O=C(/C=C/c1ccco1)Nc1scc(-c2ccccc2)c1C(=O)O	Ecoli rRNA inh -33.9
O=C(Nc1ccc(OCC(=O)N2CCC(Cc3ccccc3)CC2)cc1)c1ccco1	none (no result: XiGFP reactiv, RAD52 inh, Ecoli rRNA inh, E-sel inducer)
O=C(CCl)N(c1ccc(Cl)cc1)c1c[nH]c2ccccc12	Ecoli rRNA inh -23 (no result: XiGFP reactiv, E-sel inducer)
CC1CCCC(NCC(O)COC(c2ccc(F)cc2)c2ccc(F)cc2)C1C (stereo unspecified)	Ecoli rRNA inh -53
COc1cccc(CNC(=O)c2cc3c(c(-c4cccc(-c5cccc(C#N)c5)c4)n2)[C@H](CCO)N(S(=O)C(C)(C)C)C3)c1 (stereo partly specified)	E-sel inducer 48.6
Cc1ccc(-c2ccccc2[C@H]2[C@@H](CO)N(C(=O)NC3CCCC3)[C@H]2C#N)cc1	none (no result: RAD54 inh, PglD DTNB)
CCOC(=O)c1nc(S(C)(=O)=O)ncc1N1CCOCC1	none (no result: XiGFP reactiv, RAD52 inh, Ecoli rRNA inh, E-sel inducer)
Nc1nn2c(-c3ccccc3)cc(=O)[nH]c2c1N=Nc1ccc(Br)cc1	Ecoli rRNA inh -29 (no result: RAD54 inh, PglD DTNB)
COc1ccc(Cl)cc1NC(=O)CN(C)C(=O)Cn1[nH]c(=O)c2ccccc2c1=O	Ecoli rRNA inh -20
CN(C)CC(=O)N1CCCCN2[C@@H](CO)[C@@H](c3ccc(-c4ccccc4)cc3)[C@@H]2C1	none
Cc1[nH]nc2c1C(c1ccc(Br)cc1)N(Cc1ccccc1)C2=O (stereo unspecified)	Ecoli rRNA inh -25 (no result: RAD54 inh, PglD DTNB)
Cc1c(C(=O)O)cccc1-n1c(C)cc(/C=C(/C#N)C(=O)NCc2ccccc2)c1C	E-sel inducer 83 (no result: RAD54 inh, PglD DTNB)
CN(CC(=O)Nc1ccc(Cl)cc1)CC(=O)Nc1cc(Cl)ccc1C#N	Ecoli rRNA inh -38 (no result: XiGFP reactiv, E-sel inducer)
Cc1ccccc1CC1(CO)CCCN(Cc2ccccc2Cl)C1 (stereo unspecified)	Ecoli rRNA inh -28
CC(=O)Nc1ccc(C(=O)Nc2cccc(S(=O)(=O)N(C)c3ccccc3)c2)cc1	none
Cc1ccc(NC(=O)CN2CCOCC2)c(Br)c1	none
Nn1c(=S)[nH]c2sc3c(c2c1=O)CCCC3	Ecoli rRNA inh -21 (no result: RAD54 inh, PglD DTNB, E-sel inducer)
C[C@@H]1CN([C@H](C)CO)C(=O)c2cc(NC(=O)Nc3ccc(C(F)(F)F)cc3)ccc2O[C@@H]1CN(C)S(=O)(=O)c1ccc(F)cc1	none
O=C(C[C@@H]1CC[C@@H]2[C@H](COC[C@H](O)CN2Cc2nccs2)O1)NCc1ccc(Cl)cc1	none
CN(C)c1cccc2c1c(NC(=O)Nc1ccc(Cl)cc1Cl)nn2C	none (no result: RAD54 inh, PglD DTNB)
CCC(=O)N1CC2(C1)[C@H](c1ccccc1)[C@@H](CO)N2C(=O)c1cccnc1	none (no result: RAD54 inh, PglD DTNB)
C[C@H](CO)N1C[C@H](C)[C@@H](CN(C)S(=O)(=O)c2cccs2)Oc2ccc(NC(=O)CCN3CCOCC3)cc2C1=O	E-sel inducer 63
COCC#Cc1ccc2c(c1)O[C@@H](CN(C)C(C)=O)[C@H](C)CN([C@@H](C)CO)S2(=O)=O	none
CCOC(=O)c1cn[nH]c1NC(=S)Nc1ccc(Cl)cc1	Ecoli rRNA inh -41
O=C(C[C@@H]1CC[C@@H](NS(=O)(=O)c2ccc(F)cc2)[C@H](CO)O1)N1CCC(Cc2ccccc2)CC1	none
CN1CCCCN2[C@H](CO)[C@H](c3ccc(C#Cc4ccccc4F)cc3)[C@H]2C1	RAD52 inh 69
NC(=O)c1nsc(C(=O)N(c2ccccc2F)C(C(=O)NCc2ccc(F)cc2)c2ccc(O)cc2)c1N (stereo unspecified)	Ecoli rRNA inh -39.5 (no result: E-sel inducer)
C[C@@H]1CN([C@H](C)CO)S(=O)(=O)c2ccc(C#Cc3ccc(F)cc3)cc2O[C@H]1CN(C)C(=O)CN(C)C	RAD52 inh 61.3
COc1cccc(C(=O)Nc2ccc3c(c2)OC[C@H](C)N(CCc2ccccc2)C[C@@H](C)[C@@H](OC)CN(C)C3=O)c1	Ecoli rRNA inh -25!
CN1CCN(C(=O)CSc2nc3c(c(=O)n(C)c(=O)n3C)n2C)CC1	none (no result: E-sel inducer)
CC(C)(C)C(=O)c1c(N)[nH]c(C(=O)c2ccccc2)c1-c1ccc(Cl)cc1Cl	Ecoli rRNA inh -30 (no result: RAD54 inh, PglD DTNB, E-sel inducer)
